The results in this text go back to ChEMBL document CHEMBL4321859, “Unforeseen Possibilities To Investigate the Regulation of Polyamine Metabolism Revealed by Novel C-Methylated Spermine Derivatives” (J Med Chem, 2019).

Data set [1] has as its system DU-145. Description: Cytotoxicity against human DU145 cells at 100 uM after 3 days. Type of data set: cell-based. The note with it: du-145, 72 h. The method in brief:
(§1)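 DU145 cells grown in high-glucose DMEM with 10% heat-inactivated FBS, 2 mM L-glutamine and gentamycin at 37 °C, 5% CO2. Treated 3 days with 100 μM analogue, with or without 1 mM aminoguanidine. Cells harvested by trypsinization and counted electronically (Coulter counter). Means ± SD, n = 3.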

Data set [2] can be described thus: Drug level in human DU145 cells at 100 uM in presence of SSAO inhibitor aminoguanidine after 3 days by HPLC method. Type of data set: ADME, cell-based. The note with it: du-145, 72 h. An outline of the steps:
(§2)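 DU145 cells exposed to 100 μM analogue for 6 h or 3 days, with or without 1 mM aminoguanidine. Cells were lysed in 50 mM potassium phosphate pH 7.2 with EDTA, Triton X-100 and DTT. Lysate was mixed with sulphosalicylic acid containing diaminoheptane as internal standard. Polyamines, analogue and MeSpd were measured by HPLC and normalized to DNA (PicoGreen), expressed as pmol/μg DNA. Means ± SD, n = 3.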

Data set [3] can be described thus: Drug level in human DU145 cells assessed per ug DNA at 100 uM after 3 days by HPLC method. In kind it is ADME, cell-based. As to conditions: du-145, 72 h; call rule not given here. An outline of the steps:
as §2

The test system of data set [4] is DU-145. The data set is described as follows: Downregulation of intracellular N1-acetylspermidine level in human DU145 cells assessed per ug DNA at 100 uM after 6 hrs by HPLC method (Rvb < 3 pmol/ug). Type of data set: functional. The method in brief:
as §2

Data set [5] in a line: Drug metabolism in human DU145 cells at 100 uM assessed as methylspermidine metabolite level assessed per ug DNA in presence of SSAO inhibitor aminoguanidine after 3 days by HPLC method. Type of data set: ADME, cell-based. As to conditions: du-145, 72 h. The method in brief: as §2
The subject of data set [6] is DU-145. The data set is described as follows: Downregulation of intracellular putrescine level in human DU145 Cells assessed per ug DNA at 100 uM after 3 days by HPLC method (reference value: 19 +/- 2 pmol/ug). In kind it is functional. An outline of the steps:
as §2

A short description of data set [7]: Drug level in human DU145 cells assessed per ug DNA at 100 uM after 6 hrs by HPLC method. In kind it is ADME, cell-based. The note with it: du-145, 6 h. The method in brief: as §2
Data set [8] concerns DU-145. Description: Downregulation of intracellular spermidine level in human DU145 Cells assessed per ug DNA at 100 uM after 3 days in presence of SSAO inhibitor aminoguanidine by HPLC method (reference value: 175 +/- 5 pmol/ug). Type of data set: functional. The method in brief: as §2
Data set [9] deals with DU-145. Description: Downregulation of intracellular spermine level in human DU145 Cells at 100 uM after 3 days by HPLC method (reference value: 102 +/- 4 pmol/ug). Type of data set: functional. An outline of the steps: as §2
A short description of data set [10]: Drug uptake in human DU145 cells assessed as reduction in [14C]-spermine uptake at 1 to 100 uM by competition based assay. In kind it is ADME, cell-based. As to conditions: du-145, 100 µM.
The target of data set [11] is Peroxisomal N(1)-acetyl-spermine/spermidine oxidase (Homo sapiens, UniProt Q6QHF9). The data set is described as follows: (§3) Inhibition of recombinant human APAO at 50 uM using N1-acetylspermidine level as substrate relative to control. As to conditions: 50 µM. The method in brief:
(§4)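 Competition with natural substrate at fixed 50 μM: spermine for purified bovine plasma SSAO and human recombinant SMOX, N1-acetylspermidine for human recombinant APAO. Analogue tested at 50 μM, with activity expressed relative to reaction without analogue.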

The subject of data set [12] is DU-145. Description: Downregulation of intracellular spermidine level in human DU145 Cells assessed per ug DNA at 100 uM after 6 hrs by HPLC method (reference value: 134 +/- 7 pmol/ug). In kind it is functional. The method in brief: as §2
Data set [13] has as its system DU-145. Description: Downregulation of intracellular N1-acetylspermidine level in human DU145 cells assessed per ug DNA at 100 uM after 3 days by HPLC method (reference value: 3 pmol/ug). In kind it is functional. An outline of the steps: as §2
The test system of data set [14] is DU-145. Description: Downregulation of intracellular N1-acetylspermidine level in human DU145 cells assessed per ug DNA at 100 uM after 3 days in presence of SSAO inhibitor aminoguanidine by HPLC method (reference value: 3 +/- 1 pmol/ug). In kind it is functional. The method in brief: as §2
Data set [15] has as its system DU-145. The data set is described as follows: Downregulation of intracellular spermine level in human DU145 Cells at 100 uM after 6 hrs by HPLC method (reference value: 106 +/- 4 pmol/ug). Type of data set: functional. An outline of the steps:
as §2

A short description of data set [16]: Drug metabolism in human DU145 cells at 100 uM assessed as methylspermidine metabolite level assessed per ug DNA after 3 days by HPLC method. In kind it is ADME, cell-based. As to conditions: du-145, 72 h. The method in brief:
as §2

Data set [17] concerns DU-145. The data set is described as follows: Downregulation of intracellular spermidine level in human DU145 Cells assessed per ug DNA at 100 uM after 3 days by HPLC method (reference value: 123 +/- 3 pmol/ug). Type of data set: functional. An outline of the steps:
as §2

Data set [18] has as its system DU-145. The data set is described as follows: Cytotoxicity against human DU145 cells at 100 uM in presence of SSAO inhibitor aminoguanidine after 3 days. In kind it is cell-based. As to conditions: du-145, 72 h. An outline of the steps: as §1
In data set [19] the test system is DU-145. Description: Downregulation of intracellular putrescine level in human DU145 Cells assessed per ug DNA at 100 uM after 6 hrs by HPLC method (reference value: 40 +/- 2 pmol/ug). Type of data set: functional. The method in brief: as §2
The test system of data set [20] is DU-145. The data set is described as follows: Downregulation of intracellular spermine level in human DU145 Cells assessed per ug DNA at 100 uM after 3 days in presence of SSAO inhibitor aminoguanidine by HPLC method (reference value: 157 +/- 8 pmol/ug). In kind it is functional. The method in brief:
as §2

Data set [21] can be described thus: Drug metabolism in human DU145 cells at 100 uM assessed as methylspermidine metabolite level assessed per ug DNA after 6 hrs by HPLC method. Type of data set: ADME, cell-based. As to conditions: du-145, 6 h. The method in brief:
as §2

The target of data set [22] is APAO (peroxisomal N(1)-acetyl-spermine/spermidine oxidase) (Homo sapiens, UniProt Q6QHF9). The description is as §3. The note with it: recombinant human APAO, probe N1-acetylspermidine. An outline of the steps: as §4
For data set [23], the target named is T1, Amine oxidase [copper-containing] 3 (Bos taurus, UniProt Q9TTK6).
T1 sequence (Q9TTK6 whole entry): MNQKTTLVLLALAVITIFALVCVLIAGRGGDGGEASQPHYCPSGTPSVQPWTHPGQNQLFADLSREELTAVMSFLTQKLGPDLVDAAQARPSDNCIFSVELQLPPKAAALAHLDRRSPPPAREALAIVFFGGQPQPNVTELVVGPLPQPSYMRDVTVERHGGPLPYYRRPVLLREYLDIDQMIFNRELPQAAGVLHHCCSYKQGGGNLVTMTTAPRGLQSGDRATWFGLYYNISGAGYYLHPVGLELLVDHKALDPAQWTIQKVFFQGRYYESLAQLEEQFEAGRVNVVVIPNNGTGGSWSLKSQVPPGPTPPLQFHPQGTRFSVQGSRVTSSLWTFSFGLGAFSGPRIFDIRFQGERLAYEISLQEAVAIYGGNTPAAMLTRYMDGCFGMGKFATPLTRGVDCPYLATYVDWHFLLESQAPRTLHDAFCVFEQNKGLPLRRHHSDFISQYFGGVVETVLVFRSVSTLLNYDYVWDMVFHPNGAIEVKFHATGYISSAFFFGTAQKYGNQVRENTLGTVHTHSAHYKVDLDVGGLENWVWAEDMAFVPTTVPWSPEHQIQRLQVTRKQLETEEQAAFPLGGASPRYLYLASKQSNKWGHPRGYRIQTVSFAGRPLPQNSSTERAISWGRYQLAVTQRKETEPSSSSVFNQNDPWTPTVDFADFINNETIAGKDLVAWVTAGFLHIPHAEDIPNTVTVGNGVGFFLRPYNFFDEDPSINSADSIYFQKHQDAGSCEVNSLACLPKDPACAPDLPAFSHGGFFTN
The data set is described as follows: Substrate activity at bovine plasma SSAO at 5 mM relative to spermine. In kind it is ADME. As to conditions: cattle, 5000 µM. The method in brief: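 Purified bovine plasma SSAO given analogue as substrate at 5 mM, the same saturating concentration used for spermine. Activity compared with spermine. Means ± SD, n = 3.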

Sequence of Peroxisomal N(1)-acetyl-spermine/spermidine oxidase (Q6QHF9 whole entry): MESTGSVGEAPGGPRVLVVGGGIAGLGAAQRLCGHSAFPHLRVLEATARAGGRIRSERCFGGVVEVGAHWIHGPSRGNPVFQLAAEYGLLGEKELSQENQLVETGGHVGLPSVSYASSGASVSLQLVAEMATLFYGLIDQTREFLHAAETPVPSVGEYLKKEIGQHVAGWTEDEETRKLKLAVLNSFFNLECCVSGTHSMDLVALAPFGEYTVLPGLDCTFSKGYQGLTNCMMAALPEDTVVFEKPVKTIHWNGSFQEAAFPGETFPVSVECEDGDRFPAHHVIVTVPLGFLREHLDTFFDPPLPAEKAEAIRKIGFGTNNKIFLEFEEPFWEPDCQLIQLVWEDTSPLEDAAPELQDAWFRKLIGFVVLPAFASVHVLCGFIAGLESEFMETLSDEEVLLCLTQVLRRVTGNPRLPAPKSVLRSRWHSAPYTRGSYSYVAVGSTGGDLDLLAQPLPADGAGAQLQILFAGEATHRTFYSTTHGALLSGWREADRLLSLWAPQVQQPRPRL
Sequence of APAO (peroxisomal N(1)-acetyl-spermine/spermidine oxidase) (Q6QHF9 whole entry): as above

Take `CC(N)CCNCCCCNCCC(C)N` (stereo unspecified): the Activity entry in the data set on DU-145 [1] is listed as “Non-Toxic”; in the data set on DU-145 [4], 5 pmol; with DU-145 [6], less than 3 pmol; with DU-145 [8], 3 pmol; with DU-145 [9] it was 27 pmol; in data set [10] it was “Active”. Moreover, the Activity was 105 pmol in the data set with DU-145 [12]; less than 3 pmol in the data set with DU-145 [13]; less than 3 pmol with DU-145 [14]; 84 pmol in the data set on DU-145 [15]; 13 pmol in the data set with DU-145 [17]; “Non-Toxic” in the data set with DU-145 [18]. Further, the Activity was 15 pmol in the data set on DU-145 [19] and 19 pmol in the data set on DU-145 [20]. The Drug uptake came out at 217 pmol in data set [2], 168 pmol in data set [3] and 70 pmol in data set [7]. In addition, the Drug metabolism in data set [5] turned out to be 10 pmol; in [16] it was 4 pmol. For the same molecule, the “inhibition (INH)” value in data set [11] is recorded as “Not Active”.
`CC(CCN)NCCCCNC(C)CCN` (stereo unspecified): the Activity result in the data set with DU-145 [1] was “Non-Toxic”; in the data set with DU-145 [4], 3 pmol; in the data set on DU-145 [6], 12 pmol; in the data set on DU-145 [8] it was 31 pmol; with DU-145 [9] it was 69 pmol; in data set [10] it was “Active”. The Activity in the data set with DU-145 [12] is given as 79 pmol; in the data set with DU-145 [13], less than 3 pmol; in data set [23], 30%; in the data set with DU-145 [15] it was 80 pmol; in the data set with DU-145 [17], 34 pmol; in the data set on DU-145 [18], “Non-Toxic”. Also, the Activity with DU-145 [19] came to 27 pmol; in the data set with DU-145 [20], 68 pmol. Further, the Drug uptake in data set [2] is recorded as 191 pmol; in data set [3] it was 29 pmol; in data set [7], 26 pmol. Moreover, the Drug metabolism is on record as 44 pmol in data set [5], 34 pmol in data set [21] and 116 pmol in data set [16]. Besides, in data set [22], the inhibition (as a rule, the drop in the measured response relative to a control, in per cent) at 50 µM came out at 45%.
In the case of `CC(CN)CNCCCCNCC(C)CN` (stereo unspecified), the Activity entry in the data set on DU-145 [1] is recorded as “Non-Toxic”; with DU-145 [4], 4 pmol; in the data set on DU-145 [6], less than 3 pmol; in the data set with DU-145 [8] it was less than 3 pmol; in the data set with DU-145 [9] it was 40 pmol; in data set [10], “Active”. Besides, the Activity in the data set on DU-145 [12] is on record as 99 pmol; in the data set on DU-145 [15], 76 pmol; in the data set on DU-145 [17], 13 pmol; in the data set on DU-145 [18] it was “Non-Toxic”; with DU-145 [19], 10 pmol; in the data set with DU-145 [20], 33 pmol. For the same molecule, the Drug uptake is given as 222 pmol in [2], 147 pmol in [3] and 59 pmol in data set [7]. Moreover, in data set [11], the “inhibition (INH)” value was “Not Active”. For the same molecule, the Drug metabolism in [16] was 20 pmol.
For the molecule `NCCCNCCCCNCCCN` [SPERMINE], the Activity result with DU-145 [1] is on record as “Non-Toxic”; in [10], “Active”; with DU-145 [18] it was “Toxic”.
